# Screening data deposited in PubChem BioAssay by several laboratories.
# Compounds with a hit are over-represented: about 1.4% of the library has one in this group of screens.
# CHT inh: inhibitors of human choline transporter CHT; AID 488975, 2010; CHT-expressing cells, membrane potential dye, choline response; hits give low values; B-score at 10 µM; hit rate 0.86% among 310,000; High affinity choline transporter 1 (Homo sapiens), Q9GZV3;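 active = B-score over 3 SD under the library average, and starting fluorescence ratio not unusually high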;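 note: choline stimulus applied at its EC90 after an EC20 pre-addition; B-score computed on integrated fluorescence ratio after choline addition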
# TNAP inh noacc: human TNAP enzyme inhibitors, primary screen, biochemical, luminescent, no phosphate acceptor, uHTS; inhibition, % at 20 µM; hit rate 0.26% among 200,000; Alkaline phosphatase, tissue-nonspecific isozyme (Homo sapiens), P05186; AID 1012, 2008; purified TNAP, CDP-star luminescence, 30 min;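 active = tissue-nonspecific alkaline phosphatase inhibition above about 50% at 20 µM in the single-dose screen, limit read from the data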;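 note: 0% = DMSO negative control and 100% = EDTA positive control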
# Target sequence (P05186 whole entry, looked up): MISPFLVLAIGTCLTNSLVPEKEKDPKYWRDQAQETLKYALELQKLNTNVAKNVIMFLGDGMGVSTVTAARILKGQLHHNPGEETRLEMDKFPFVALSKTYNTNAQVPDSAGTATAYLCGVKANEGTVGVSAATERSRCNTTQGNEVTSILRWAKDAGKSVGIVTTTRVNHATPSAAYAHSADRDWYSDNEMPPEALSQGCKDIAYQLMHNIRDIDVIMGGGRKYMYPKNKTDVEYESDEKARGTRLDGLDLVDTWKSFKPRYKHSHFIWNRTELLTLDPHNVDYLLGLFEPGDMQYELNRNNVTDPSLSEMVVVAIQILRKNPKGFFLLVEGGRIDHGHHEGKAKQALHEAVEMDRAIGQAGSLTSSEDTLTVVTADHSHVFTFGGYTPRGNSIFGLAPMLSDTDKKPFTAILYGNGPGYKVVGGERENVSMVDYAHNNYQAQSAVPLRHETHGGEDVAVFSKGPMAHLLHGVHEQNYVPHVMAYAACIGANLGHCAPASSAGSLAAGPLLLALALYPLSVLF
# TNAP inh hiacc: human TNAP enzyme inhibitors, primary screen, biochemical, luminescent, high phosphate acceptor level, uHTS; Alkaline phosphatase, tissue-nonspecific isozyme (Homo sapiens), P05186; purified TNAP, CDP-star luminescence, 1 M DEA; inhibition, % at 20 µM; hit rate 0.03% among 200,000;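 active = over 50% inhibition of tissue-nonspecific alkaline phosphatase at 20 µM in the single-dose screen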;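 note: plate controls were DMSO wells for no effect and EDTA-quenched wells as full inhibition for full effect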
# CHT PAM: CHT positive allosteric modulators, primary screen, cell-based, membrane potential dye, choline EC20. CHT-expressing cells; hits give high values; LV-AA mutant CHT in HEK293 cells. B-score at 10 µM. AID 488977, 2010. High affinity choline transporter 1 (Homo sapiens), Q9GZV3. hit rate 0.49% among 310,000;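 active = initial fluorescence not abnormally high and integrated response B-score, plate-corrected, over 3 SD above library mean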
# ABCB6 inh 2: ABCB6 transporter inhibitors, primary screen, K562-ABCB6 cells, flow cytometry, MLPCN library | hit rate 0.19% among 360,000 | ATP-binding cassette sub-family B member 6 (Homo sapiens), Q9NP58 | fluorescence ratio to DMSO, % at 10 µM | K562-ABCB6 porphyrin accumulation, 1 h; hits give low values | AID 602162, 2011;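 active = fluorescence ratio to DMSO below 75%, the collection mean minus 3 SD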;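 note: signal is porphyrin accumulated inside mitochondria; 100% equals median channel fluorescence of DMSO control wells; lower ratio means ABCB6 inhibition with less porphyrin fluorescence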
# TNAP act hi DEA: TNAP activators at high phosphate acceptor level, primary screen, biochemical, luminescence, uHTS; Alkaline phosphatase, tissue-nonspecific isozyme (Homo sapiens), P05186; purified TNAP, CDP-star luminescence, 1 M DEA, 30 min; hits give high values; 0 = EDTA background, 1 = DMSO-only activity; activation factor at 20 µM; 200,000 tested, under 10 active; AID 1136, 2008;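 active = activation factor at least 2 at 20 µM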
#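 Assay system: human TNAP; Input: enzyme diluted 1/800 final; Reagent: CDP-star luminogenic substrate at 100 µM final; Timing: 30 min, room temperature; Signal: luminescence; Evaluation: TNAP activation factor scaled between EDTA and DMSO control wells.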
# CHT inh conf: CHT inhibitors, confirmation, cell-based, membrane potential dye, duplicate. shares compounds with CHT inh. CHT-expressing cells, choline membrane potential dye; LV-to-AA substituted CHT, HEK293 cells. CHT activity remaining % of control (hits give low values), % at 10 µM. hit rate 70% among 2,400;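 active = choline transporter activity left, mean of duplicates at 10 µM, below buffer-only control mean minus 3 SD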;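 note: depolarization triggered by choline at its EC90 following an EC20 pre-addition; 0% = hemicholinium-3 full block and 100% = buffer-only control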
# HEK293 CHT ctr: membrane potential effects in parental HEK293, counter-screen for CHT inhibitor project, cell-based, membrane potential dye. shares compounds with CHT inh. choline response; active = decrease or increase beyond buffer ±3SD. membrane potential ratio readout (active if shifted either direction beyond buffer ±3SD; no single direction) at 10 µM. hit rate 4% among 2,400. AID 493222, 2011;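 note: parental cells lack the transporter so any hit is non-specific; ratio is peak minus trough fluorescence over baseline after EC90 choline challenge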
# * hit, by the source's call; i = inactive; · = no result shown.
SMILES,CHT inh,TNAP inh noacc,TNAP inh hiacc,CHT PAM,ABCB6 inh 2,TNAP act hi DEA,CHT inh conf,HEK293 CHT ctr
O=C(C[n+]1cc(Br)cc2ccccc21)c1ccc(Cl)cc1,-6.9*,·,·,i,144,·,32%*,i
O=C(Nc1cccc(C(=O)O)c1)/C(=C\c1ccc(F)cc1)NC(=O)c1ccco1,i,·,·,i,97,·,·,·
Cn1c(=O)n(C)c2cc([N+](=O)[O-])c(N3CCN(S(C)(=O)=O)CC3)cc21,i,-6,3,i,106,1,·,·
COc1ccc(OC)c(S(=O)(=O)N2CCC(C(=O)N3CCc4ccccc4C3)CC2)c1,i,-8,-5,i,96,1.1,i,i
CC(C)Oc1ccc(/C=N/NC(=O)C(CSCc2ccccc2)NC(=O)c2ccc([N+](=O)[O-])cc2)cc1 (configuration not stated),-5.5*,-7,-3,i,92,1,i,i
COc1ccc(C(=O)Nc2nc3nccc(-c4ccccc4)n3n2)cc1,-6.4*,-8,-6,i,95,1.1,i,i
Cc1cc(C)nc(N2N=C(CSc3ccc(Cl)cc3)CC2=O)n1,-5*,0,4,i,94,1,42%*,i
CC1CCN(C(=O)COC(=O)c2cc3ccccc3oc2=O)CC1,·,·,·,·,102,·,·,·
CCNC(=O)C1(c2ccccc2)CCCC1,-6.8*,-15,-8,i,101,1.1,i,i
Cc1ccc(-c2cc3nc(-c4ccccc4)cc(NCCCO)n3n2)cc1,·,·,·,·,99,·,·,·
O=C1NC(=O)/C(=C\c2ccc(Br)o2)S1,-5.7*,·,·,i,99,·,i,i
Cc1cccc(N(CC(=O)N/N=C/c2ccc(C(=O)O)cc2)S(=O)(=O)c2ccccc2)c1C,i,·,·,i,98,·,·,·
O=C(N/N=C/c1ccc(O)cc1)c1cc(C23CC4CC(CC(C4)C2)C3)[nH]n1,i,·,·,i,98,·,·,·
COc1nccnc1NS(=O)(=O)c1ccc(NC(=O)c2cccc(C)c2)cc1,i,-2,-1,i,102,1,·,·
CN1C(=O)C(CC(=O)NCCc2ccccc2)N(NC(=O)c2cccc(F)c2)C1=S (configuration not stated),i,·,·,i,93,·,·,·
CS(=O)(=O)Nc1ccccc1C(=O)NCCSc1ccccc1,-6.5*,·,·,i,101,·,71%*,i
COc1cc2c(cc1OC)CN(C(=O)CCNC(=O)c1ccccc1Cl)CC2,·,·,·,·,89,·,·,·
Cc1cccc(N2CCN(C(=O)c3ccc(CNc4c(N5CCC(C)CC5)c(=O)c4=O)cc3)CC2C)c1 (configuration not stated),-5.4*,-19,-5,i,86,1.1,70%*,i
CSC1=NS(=O)(=O)c2c(C)nn(C)c2S1,-8*,·,·,i,96,·,29%*,i
Cc1ccc(C)c(C(=O)COC(=O)Cn2c(C)csc2=O)c1,i,·,·,i,95,·,·,·
CCOC(=O)c1c(NC(=O)CSc2nnc(-c3ccccc3)n2CC)sc(C(C)=O)c1C,-5.3*,-6,-4,i,100,1,i,i
O=C(CSc1nnc(-c2ccccc2)c2ccccc12)NCCN1C(=O)CSC1=O,·,·,·,·,101,·,·,·
CC[N+]1(CC)CC2=Cc3c(ccc4ccccc34)CC2C1 (configuration not stated),-6.4*,-23,-1,i,104,1,46%*,i
O=C(COC(=O)CNS(=O)(=O)c1ccc(F)c(F)c1F)Nc1ccc(OC(F)F)cc1,i,-16,-3,i,102,1,·,·
COc1ccc(S(=O)(=O)N2CCCC2)cc1C(=O)N1CCCCC1,i,·,·,i,103,·,·,·
SMILES,CHT inh,TNAP inh noacc,TNAP inh hiacc,CHT PAM,ABCB6 inh 2,TNAP act hi DEA,CHT inh conf,HEK293 CHT ctr
COc1ccc(S(=O)(=O)N2CCc3ccccc32)cc1OC,i,·,·,i,98,·,·,·
COc1ccc2ncc(S(=O)(=O)c3ccccc3)c(N3CCC4(CC3)OCCO4)c2c1,-5.9*,-8,-3,i,96,1,52%*,i
COc1ccc(C(=O)NCCCSC)cc1OC1CCN(C(C)C)CC1,-9.1*,·,·,i,94,·,18%*,i
CCCCC1C(=O)CC[C@H]2[C@@H]1CC(=O)[C@@H]2C/C=C\CCCC(=O)O (some centres not stated),-5.5*,-8,0,i,96,1,34%*,i
CCOC(=O)c1sc(NC(=O)CCN2C(=O)c3cccc([N+](=O)[O-])c3C2=O)c(C(=O)OCC)c1C,-7.4*,3,-1,i,91,1,56%*,i
Cc1nn(CC2CC2)c(=O)n1-c1ccc(Oc2ccccc2)cc1,-12*,-1,5,i,93,0.9,59%*,i
COc1ccc(C)cc1Nc1n[n+](-c2ccccc2)c(-c2c(Cl)cccc2Cl)s1,i,·,·,i,·,·,·,·
O=C(Nc1nc(-c2ccccc2)cs1)c1ccccc1NS(=O)(=O)c1ccc(F)cc1,-8*,34,3,i,90,1,42%*,i
Cc1onc(-c2ccccc2)c1C(=O)N(CC(C)C)c1c(N)n(CC(C)C)c(=O)[nH]c1=O,·,·,·,·,100,·,·,·
CCCC1(c2ccccc2)NC(=O)N(CC(=O)NCC2COc3ccccc3O2)C1=O (configuration not stated),·,·,·,·,98,·,·,·
CCN(CC)CCCCCCCCOC(=O)c1cc(OC)c(OC)c(OC)c1,-5.4*,·,·,i,104,·,20%*,i
O=C(c1ccco1)N1CCN(C(c2cccs2)c2nnnn2C2CCCC2)CC1 (configuration not stated),-7.8*,-11,-9,i,93,1.1,i,i
C=CC[C@@H](Cc1ccc(F)cc1)C(=O)OC[C@@H]1CCCN1C(=O)[C@@H](CC=C)CC(=O)NCCO,·,·,·,·,99,·,·,·
